Compound activity: PubChem, Johns Hopkins Ion Channel Center
Shown are actives, neighbours in structure and some others; about 3.5% of the full set was active somewhere.
MrgX1 allo act: allosterically activates human MrgX1 receptor signaling. MrgX1-HEK293, Fluo-4 calcium flux, FDSS; active compounds read high. B-score at 10 µM. 310,000 tested, 0.63% active. AID 588675;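 active = plate-corrected calcium response at least 3 library SD above typical, normal starting fluorescence, not activating the receptor alone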;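 note: compound read alongside a low EC10 to EC30 dose of BAM8-22 agonist; peak minus trough fluorescence over baseline measured at the second addition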
Target sequence (Q96LB2 whole entry, looked up): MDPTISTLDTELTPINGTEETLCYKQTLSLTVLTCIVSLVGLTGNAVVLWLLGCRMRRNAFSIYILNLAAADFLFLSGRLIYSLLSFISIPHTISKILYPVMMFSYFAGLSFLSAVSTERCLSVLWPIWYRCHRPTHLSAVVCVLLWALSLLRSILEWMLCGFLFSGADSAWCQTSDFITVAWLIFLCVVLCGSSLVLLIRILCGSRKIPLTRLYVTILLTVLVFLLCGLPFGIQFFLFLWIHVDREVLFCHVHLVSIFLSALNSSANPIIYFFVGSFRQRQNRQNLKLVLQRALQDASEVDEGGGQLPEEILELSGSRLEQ
RGS4 block: inhibitors of human RGS4; P49798; HEK293 M3R/RGS4 inducible, Fluo-4 calcium flux; active compounds read high; triggered by carbachol at its EC20; 310,000 tested, 0.45% active; B-score at 10 µM;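 active = B-score, a plate-corrected calcium signal, over three deviations above library mean, with baseline fluorescence within five deviations of library mean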;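 note: RGS4 expression induced by doxycycline in cells with stable M3 receptor; B-score is computed from the integrated fluorescence ratio over baseline after carbachol; higher B-score means a larger calcium signal and so more RGS4 inhibition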
Target sequence (P49798 whole entry, looked up): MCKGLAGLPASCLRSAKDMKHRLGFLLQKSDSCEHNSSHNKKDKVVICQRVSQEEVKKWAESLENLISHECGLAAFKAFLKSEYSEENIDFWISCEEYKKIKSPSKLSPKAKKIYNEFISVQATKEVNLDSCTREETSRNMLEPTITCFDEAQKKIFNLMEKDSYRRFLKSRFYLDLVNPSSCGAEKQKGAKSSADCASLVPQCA
MrgX1 antag: blocks BAM8-22 activation of human MrgX1 receptor; B-score at 10 µM; 310,000 tested, 1.3% active; Q96LB2; MRGX1-HEK293 calcium flux, Fluo-4, BAM8-22 antagonism; active compounds read low;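 active = calcium-response B-score plate-corrected more than 3 library SD below zero, starting fluorescence within 5 deviations, no agonist response on first addition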;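 note: peak minus trough fluorescence over baseline after final BAM8-22 challenge near maximal dose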
RGS4 pot: RGS4 potentiation or activation; HEK293 M3R/inducible RGS4, carbachol calcium flux Fluo4; active compounds read low; B-score at 10 µM; 310,000 tested, 0.92% active;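 active = B-score of the integrated calcium signal more than 4 SD below the library mean, with starting fluorescence not abnormally high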;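 note: negative B-score means reduced calcium response which marks RGS4 activation or potentiation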
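Material: M3R-expressing HEK293 line, RGS4 induced by doxycycline | Schedule: Overnight RGS4 induction, 30 min dye load 37 °C, 20 min compound RT | Measured by: Fluo4 fluorescence kinetic imaging of calcium | Read-out: Integrated calcium ratio converted to B score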
MrgX1 agonist: human MrgX1 receptor agonism, primary screen. Q96LB2. MrgX1-HEK293 cells, Fluo-4 calcium fluorescence, agonist mode; active compounds read high. 310,000 tested, 0.44% active. B-score at 10 µM. AID 588627;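 active = calcium response B-score plate-corrected fluorescence ratio at least 3 library SD, with starting fluorescence B-score inside 5 SD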
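Test system: HEK293 cells stably expressing human MrgX1 receptor; amount: 15,000 cells per well; doses: compound delivered in addition one of three; times: overnight plating before 1 h dye loading; detection: Fluo-4 NW calcium-flux fluorescence, kinetic read; read-out basis: B-scored fluorescence response ratio; controls: positive and negative controls per plate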
RGS4 inh valid: validation of RGS4 inhibitors; shares compounds with RGS4 block; HEK293 M3R/RGS4, carbachol calcium Fluo-4 fluorescence; carbachol added at its EC20; 0 = buffer wells, 100 = carbachol control; calcium response, % at 10 µM; 1,700 tested, 65% active;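 active = duplicate-averaged calcium response above the buffer-only control mean plus 5 SD of those controls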;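 note: integrated fluorescence ratio F max minus min over baseline F0; higher response in RGS4-induced cells means RGS4 inhibition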
M3R Ca ctr: checks RGS4 inhibitor effects in non-induced HEK293 M3R cells; activity (percent), % at 10 µM; carbachol calcium Fluo-4; submaximal (EC20) carbachol stimulus; buffer wells 0%, carbachol control wells 100%; AID 493000; 1,900 tested, 20% active; shares compounds with RGS4 block; call rule not given here;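 note: RGS4 induction absent so cells express M3R without RGS4; higher means more calcium signal and flags a non-specific hit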
M3R basal Ca ctr: second RGS4 inhibitor counter-screen in uninduced cells lacking carbachol. calcium response (agonist-mode artifact), % at 10 µM. AID 493001. 1,900 tested, 22% active. HEK293 M3R/RGS4 non-induced, Fluo-4 calcium, no carbachol; normalised: buffer wells 0%, carbachol wells 100%. shares compounds with RGS4 block;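 active = duplicate-averaged calcium rise in uninduced cells above buffer wells' mean plus 5 SD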
Large screens that a line does not name were inactive (follow-up assays come after a bar, where shown).

CCOc1cc(/C=C2/C(=O)ON=C2C)ccc1OCc1ccccc1F	RGS4 block 9.4, RGS4 pot -7 | RGS4 inh valid inactive | M3R Ca ctr inactive | M3R basal Ca ctr 94%
CSc1ccc(CN(C)C(=O)C(c2ccccc2)c2ccccc2)cc1	none
CCN(CC)C(=O)NCc1c(C)cc(C)cc1C	none
O=c1c(O)c(-c2ccc(O)cc2)oc2cc(O)cc(O)c12	none | M3R Ca ctr inactive | M3R basal Ca ctr inactive
O=C(/C=C/c1cccs1)N1CCN(Cc2ccc3c(c2)OCO3)CC1	none
Cc1ccc(-c2c(C(=O)N/N=C/c3ccsc3)nnn2-c2nonc2N)cc1	none
Nc1c(N2CCCCC2)c2ccccc2oc1=O	none
COc1ccc(-c2csc(NC(C)c3nc4cc(Cl)c(N5CCCCC5)cc4n3CCOCCO)n2)cc1 (configuration not stated)	none | RGS4 inh valid inactive | M3R Ca ctr inactive | M3R basal Ca ctr inactive
Cc1nn(CC(=O)NCc2ccccc2Cl)c(C)c1[N+](=O)[O-]	none
O=C(O)c1ccc(N2CCN(c3ccc(Cl)cc3)CC2)c([N+](=O)[O-])c1	RGS4 block 4.95 | RGS4 inh valid 7.5% | M3R Ca ctr inactive | M3R basal Ca ctr inactive
CCc1nnc(NC(=O)c2cc(-c3ccccn3)nc3ccc(Br)cc23)s1	none
COc1ccc(/C=C2\C(=O)ON=C2c2ccccc2)cc1OC	none | M3R Ca ctr inactive | M3R basal Ca ctr 8.5%
O=[N+]([O-])c1ccc(O)c(/C=N/NC(=S)Nc2ccc(Cl)cc2Cl)c1	RGS4 block 13.9 | RGS4 inh valid 18.0% | M3R Ca ctr inactive | M3R basal Ca ctr inactive
COc1ccc(C(=O)/C(=C/O)N=Nc2ccc(F)cc2)cc1	RGS4 block 6.76 | RGS4 inh valid 56.0% | M3R Ca ctr 128.0% | M3R basal Ca ctr inactive
O=C1[C@H]2[C@@H](C(=O)N1c1cc(Cl)cc(Cl)c1)[C@]1(C(=O)Nc3ccccc31)N1CCC[C@@H]21	RGS4 block 5.2 | RGS4 inh valid inactive | M3R Ca ctr inactive | M3R basal Ca ctr inactive
CCCCn1c(=O)[nH]c(=O)c2c1nc(-c1ccccn1)n2CC	none
Cc1cccc(OCC(=O)NC2CCCC2)c1	none
Cc1noc(NS(=O)(=O)c2ccc(N/C=C\C(=O)c3ccncc3)cc2)c1C	none | M3R Ca ctr inactive | M3R basal Ca ctr inactive
CCOc1c(Cl)cc(CNc2ccc(N3CCCC3)cc2)cc1OC	RGS4 block 5.7 (no result: MrgX1 allo act, MrgX1 antag, MrgX1 agonist) | RGS4 inh valid 18% | M3R Ca ctr inactive | M3R basal Ca ctr inactive
Cc1ccccc1/C=C/C(=O)c1ccc([N+](=O)[O-])o1	RGS4 block 6.7 | RGS4 inh valid 24% | M3R Ca ctr inactive | M3R basal Ca ctr inactive
Nc1nc(Nc2ccccc2F)sc1C(=O)c1ccccc1	RGS4 block 6.52 | RGS4 inh valid 28.0% | M3R Ca ctr inactive | M3R basal Ca ctr inactive
C=CCNC(=S)NNC(=O)c1ccc(OCCC)cc1	none
COC(=O)C(C)Sc1nc2c(cnn2-c2ccc(F)cc2)c(=O)[nH]1 (configuration not stated)	none
Cc1ccc(/C=N/N2CCN(C3c4ccccc4-c4ccccc43)CC2)o1	none
Cc1snc(S(=O)(=O)Cc2ccccc2Cl)c1C#N	none
COc1ccc(-c2csc(Nc3ccc(S(=O)(=O)Nc4cc(OC)nc(OC)n4)cc3)n2)cc1	RGS4 block 5.7 | RGS4 inh valid 18% | M3R Ca ctr inactive | M3R basal Ca ctr inactive
Cc1ccc(N2C(=N)/C(=C3/Nc4ccccc4S3)C(c3ccccc3)C2=O)cc1 (configuration not stated)	none (no result: RGS4 block, RGS4 pot)
Cc1cccc(/C=C/C(=O)c2ccc([N+](=O)[O-])o2)c1	RGS4 block 7 | RGS4 inh valid 20% | M3R Ca ctr inactive | M3R basal Ca ctr 8.5%
Cc1noc(NS(=O)(=O)c2ccc(N/C=C/C(=O)c3ccc(F)cc3)cc2)c1C	none | M3R Ca ctr inactive | M3R basal Ca ctr inactive
Cc1ccc2c(c1)/C(=C/c1ccco1)C(=O)N2	none
COc1ccc(-c2csc(Nc3ccc(S(=O)(=O)Nc4cc(C)on4)cc3)n2)cc1C	RGS4 block 13 | RGS4 inh valid inactive | M3R Ca ctr 46% | M3R basal Ca ctr inactive
CC1(C)CC(=O)C(=Cc2cn(-c3ccccc3)nc2-c2ccc(Cl)cc2)C(=O)C1	none | RGS4 inh valid inactive | M3R Ca ctr inactive | M3R basal Ca ctr inactive
CCOc1ccc(NS(=O)(=O)c2ccc(NS(=O)(=O)c3ccc(SC)cc3)cc2)cc1	RGS4 block 5.2, MrgX1 antag -4.8 | RGS4 inh valid 13% | M3R Ca ctr 32% | M3R basal Ca ctr inactive
CCc1ccc2c(CN3CCC(C(=O)OC)CC3)cc(=O)oc2c1	RGS4 block 7.23 | RGS4 inh valid 13.0% | M3R Ca ctr inactive | M3R basal Ca ctr inactive
COc1ccc(N/C=C/c2nc(SC)nnc2C)cc1	none
COc1ccc(-c2sc3ccccc3c2C#CCO)cc1	none | RGS4 inh valid inactive | M3R Ca ctr inactive | M3R basal Ca ctr inactive
COc1ccccc1C(=O)COC(=O)c1cc([N+](=O)[O-])ccc1N1CCOCC1	none
O=C(CCC(=O)N1CCN(c2ccccc2F)CC1)c1ccc(F)cc1	none
N#Cc1c(-c2ccccc2Cl)noc1/C=C/Nc1ccc(C(=O)O)cc1	none | M3R Ca ctr inactive | M3R basal Ca ctr inactive
CCOc1ccc(NC(=O)CN(C)C(=O)c2c(C)nn(-c3ccccc3)c2Cl)cc1OCC	none
O=C1CC(Cc2ccccc2)C(=O)N1CCc1ccc2c(c1)OCO2 (configuration not stated)	none
CCc1noc(C)c1C(=O)OCC(=O)NC(=O)c1ccccc1	none
COc1ccc(CCNC(=O)/C=C/c2ccc3ccccc3n2)cc1OC	RGS4 block 13.1 | RGS4 inh valid 34.5% | M3R Ca ctr 31.5% | M3R basal Ca ctr inactive
CCOC(=O)N1CCC(NC(=O)CCc2nc(-c3ccc(C)cc3)no2)CC1	none
Cc1cc(N=Cc2c(O)ccc3cc(Br)ccc23)no1	RGS4 block 9.9 | RGS4 inh valid inactive | M3R Ca ctr inactive | M3R basal Ca ctr 24%
Cc1sc(NC(=O)c2cc(-c3ccccc3)nc3ccccc23)c(C(N)=O)c1C	none | M3R Ca ctr inactive | M3R basal Ca ctr inactive
COCCCNC(=S)N(CCCO)Cc1cc2cc3c(cc2[nH]c1=O)OCCO3	none | M3R Ca ctr inactive | M3R basal Ca ctr inactive
